Laboratory results from ChEMBL document CHEMBL4325893, “Synthesis and antibacterial profiles of targeted triclosan derivatives” (2019).
In brackets after ≈: the same amount, converted by molar mass.

What was measured:
Aeromonas hydrophila = assay: Antibacterial activity against Aeromonas hydrophila OCC 778 after 18 hrs; assay type: functional; settings: OCC 778, 18 h
Procedure, shortened: (§1)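 Broth microdilution in Nutrient Broth No. 2; stocks in ethanol diluted to 0.01–128 µg/ml (triclosan) or 0.25–256 µg/ml (glycosides). Overnight 37 °C NB2 cultures diluted 1 in 10^4 in saline and added to the dilutions. Incubation at 37 °C with agitation, OD read every 15 min; MIC is the lowest concentration preventing any OD rise after 18 h.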

Citrobacter freundii [1] = assay: Antibacterial activity against Citrobacter freundii OCC 851 after 18 hrs; assay type: functional; settings: OCC 851, 18 h; procedure, shortened: as §1
Cronobacter sakazakii = assay: Antibacterial activity against Cronobacter sakazakii 29544 after 18 hrs; assay type: functional; settings: Cronobacter sakazakii, 29544, 18 h; procedure, shortened: as §1
Klebsiella aerogenes [2] = assay: Antibacterial activity against Enterobacter aerogenes ATCC 13048 after 18 hrs; assay type: functional; settings: ATCC 13048, 18 h; procedure, shortened: as §1
[3] = Antibacterial activity against Enterobacter cloacae ATCC 13047 after 18 hrs; assay type: functional, Enterobacter cloacae subsp. cloacae; settings: ATCC 13047, 18 h; procedure, shortened: as §1
Escherichia coli [4] = assay: Antibacterial activity against Escherichia coli ATCC 8739 after 18 hrs; assay type: functional; settings: ATCC 8739, 18 h; procedure, shortened: as §1
Escherichia coli [5] = assay: Antibacterial activity against Escherichia coli ATCC 10536 after 18 hrs; assay type: functional; settings: ATCC 10536, 18 h; procedure, shortened: as §1
Escherichia coli [6] = assay: Antibacterial activity against Escherichia coli ATCC 11775 after 18 hrs; assay type: functional; procedure, shortened: as §1
Escherichia coli [7] = assay: Antibacterial activity against Escherichia coli ATCC 25922 after 18 hrs; assay type: functional; settings: ATCC 25922, 18 h; procedure, shortened: as §1
Escherichia coli [8] = assay: Antibacterial activity against Escherichia coli ATCC 35218 after 18 hrs; assay type: functional; settings: ATCC 35218, 18 h; procedure, shortened: as §1
Escherichia coli [9] = assay: Antibacterial activity against Escherichia coli 700728 after 18 hrs; assay type: functional; settings: Escherichia coli, 700728, 18 h; procedure, shortened: as §1
Escherichia coli [10] = assay: Antibacterial activity against Escherichia coli NCTC 13216 after 18 hrs; assay type: functional; settings: NCTC 13216, 18 h; procedure, shortened: as §1
Escherichia coli [11] = assay: Antibacterial activity against Escherichia coli OCC 122 after 18 hrs; assay type: functional; settings: OCC 122, 18 h; procedure, shortened: as §1
Escherichia hermannii = assay: Antibacterial activity against Escherichia hermannii 33650 after 18 hrs; assay type: functional; settings: Atlantibacter hermannii, 33650, 18 h; procedure, shortened: as §1
Hafnia alvei = assay: Antibacterial activity against Hafnia alvei 13337 after 18 hrs; assay type: functional; settings: Hafnia alvei, 13337, 18 h; procedure, shortened: as §1
Klebsiella aerogenes [12] = assay: Antibacterial activity against Klebsiella aerogenes NCTC 8167 after 18 hrs; assay type: functional; settings: NCTC 8167, 18 h; procedure, shortened: as §1
Klebsiella pneumoniae [13] = assay: Antibacterial activity against Klebsiella pneumoniae ATCC 10031 after 18 hrs; assay type: functional; settings: ATCC 10031, 18 h; procedure, shortened: as §1
Proteus mirabilis = assay: Antibacterial activity against Proteus mirabilis ATCC 12453 after 18 hrs; assay type: functional; settings: ATCC 12453, 18 h; procedure, shortened: as §1
Proteus vulgaris = assay: Antibacterial activity against Proteus vulgaris OCC 195 after 18 hrs; assay type: functional; settings: OCC 195, 18 h; procedure, shortened: as §1
Pseudomonas aeruginosa = assay: Antibacterial activity against Pseudomonas aeruginosa ATCC 27853 after 18 hrs; assay type: functional; settings: ATCC 27853, 18 h; procedure, shortened: as §1
Klebsiella pneumoniae [14] = assay: Antibacterial activity against Klebsiella pneumoniae ATCC 13883 after 18 hrs; assay type: functional; settings: ATCC 13883, 18 h; procedure, shortened: as §1
Citrobacter freundii [15] = assay: Antibacterial activity against Citrobacter freundii 8090 after 18 hrs; assay type: functional; settings: Citrobacter freundii, 8090, 18 h; procedure, shortened: as §1
Serratia marcescens = assay: Antibacterial activity against Serratia marcescens OCC 217 after 18 hrs; assay type: functional; settings: OCC 217, 18 h; procedure, shortened: as §1
Bacillus cereus = assay: Antibacterial activity against Bacillus cereus ATCC 14579 after 18 hrs; assay type: functional; settings: ATCC 14579, 18 h; procedure, shortened: as §1
Bacillus subtilis = assay: Antibacterial activity against Bacillus subtilis NCTC 10073 after 18 hrs; assay type: functional; settings: NCTC 10073, 18 h; procedure, shortened: as §1
Enterococcus faecalis [16] = assay: Antibacterial activity against Enterococcus faecalis ATCC 29212 after 18 hrs; assay type: functional; settings: ATCC 29212, 18 h; procedure, shortened: as §1
Enterococcus faecalis [17] = assay: Antibacterial activity against Enterococcus faecalis ATCC 33186 after 18 hrs; assay type: functional; settings: ATCC 33186, 18 h; procedure, shortened: as §1
Enterococcus faecium = assay: Antibacterial activity against Enterococcus faecium ATCC 19434 after 18 hrs; assay type: functional; settings: ATCC 19434, 18 h; procedure, shortened: as §1

For `OC[C@H]1O[C@H](Oc2cc(Cl)ccc2Oc2ccc(Cl)cc2Cl)[C@H](O)[C@@H](O)[C@H]1O`, the MIC (Aeromonas hydrophila) was > 256 mg/L, the MIC (Citrobacter freundii [1]) was 64 mg/L (≈ 142 µM) and the MIC (Cronobacter sakazakii) was 128 mg/L (≈ 283 µM). The MIC (Klebsiella aerogenes [2]) was 128 mg/L (≈ 283 µM), the MIC [3] was 32 mg/L (≈ 70.8 µM) and the MIC (Escherichia coli [4]) was 16 to 64 mg/L (≈ 35.4 to 142 µM). For the same compound, the MIC (Escherichia coli [5]) was 16 to 64 mg/L (≈ 35.4 to 142 µM), the MIC (Escherichia coli [6]) was 16 to 64 mg/L (≈ 35.4 to 142 µM) and the MIC (Escherichia coli [7]) was 16 to 64 mg/L (≈ 35.4 to 142 µM). It also gave an MIC (Escherichia coli [8]) of 16 to 64 mg/L (≈ 35.4 to 142 µM), an MIC (Escherichia coli [9]) of 16 to 64 mg/L (≈ 35.4 to 142 µM) and an MIC (Escherichia coli [10]) of 16 to 64 mg/L (≈ 35.4 to 142 µM). The MIC (Escherichia coli [11]) was 16 to 64 mg/L (≈ 35.4 to 142 µM), the MIC (Escherichia hermannii) was 32 mg/L (≈ 70.8 µM) and the MIC (Hafnia alvei) was 16 mg/L (≈ 35.4 µM). It also gave an MIC (Klebsiella aerogenes [12]) of 32 mg/L (≈ 70.8 µM), an MIC (Klebsiella pneumoniae [13]) of 1 mg/L (≈ 2.21 µM) and an MIC (Proteus mirabilis) of 32 mg/L (≈ 70.8 µM). The MIC (Proteus vulgaris) was 64 mg/L (≈ 142 µM), the MIC (Pseudomonas aeruginosa) was > 256 mg/L and the MIC (Klebsiella pneumoniae [14]) was 1 mg/L (≈ 2.21 µM). The MIC (Citrobacter freundii [15]) was 64 mg/L (≈ 142 µM), the MIC (Serratia marcescens) was > 256 mg/L and the MIC (Bacillus cereus) was > 256 mg/L. For the same compound, the MIC (Bacillus subtilis) was 256 mg/L (≈ 567 µM), the MIC (Enterococcus faecalis [16]) was > 256 mg/L and the MIC (Enterococcus faecalis [17]) was > 256 mg/L. For the same compound, the MIC (Enterococcus faecium) was > 256 mg/L.
